A value given as a limit tells only on which side of the number the result lay.

One assay concerns the target T1, Aldehyde dehydrogenase, dimeric NADP-preferring (Homo sapiens, UniProt P30838).
T1 sequence (P30838 whole entry): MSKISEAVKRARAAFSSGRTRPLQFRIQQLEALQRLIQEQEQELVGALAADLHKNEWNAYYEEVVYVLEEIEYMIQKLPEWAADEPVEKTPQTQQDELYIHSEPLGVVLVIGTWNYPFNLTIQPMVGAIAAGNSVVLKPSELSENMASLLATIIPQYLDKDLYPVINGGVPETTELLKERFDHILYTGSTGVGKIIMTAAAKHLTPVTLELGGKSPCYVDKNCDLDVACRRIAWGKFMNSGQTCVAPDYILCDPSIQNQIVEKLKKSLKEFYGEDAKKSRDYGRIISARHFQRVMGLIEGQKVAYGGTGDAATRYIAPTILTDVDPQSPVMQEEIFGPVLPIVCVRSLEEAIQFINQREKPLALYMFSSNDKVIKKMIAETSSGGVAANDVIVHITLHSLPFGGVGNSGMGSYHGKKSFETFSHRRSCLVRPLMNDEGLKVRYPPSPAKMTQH
The experiment in a line: Inhibition of ALDH3A1 (unknown origin) assessed as NADH formation using 4-nitrobenzaldehyde as substrate.
Conditions: not given
Summed up:
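Protein at 0.2 µg/mL exposed 15 min to graded inhibitor concentrations. 1 mM 4-nitrobenzaldehyde substrate with NAD+ then added, run as for the ALDH1A1 assay.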
The IC50 is the concentration needed to halve the response being measured. Regarding `N=C(N)SCc1ccc(CN2C(=O)C(=O)c3cccc(Br)c32)cc1`, the IC50 was 6320 nM.

As to `N=C(N)[Se]Cc1ccc(CN2C(=O)C(=O)c3cc(Br)ccc32)cc1`, the IC50 was 344 nM.

With `N=C(N)SCc1ccc(CN2C(=O)C(=O)c3cc(F)cc(Br)c32)cc1`, the IC50 came out at 219 nM.

Take `N=C(N)[Se]Cc1ccc(CN2C(=O)C(=O)c3ccccc32)cc1`: the IC50 was determined as 4010 nM.

Take `N=C(N)[Se]Cc1ccc(CN2C(=O)C(=O)c3cc(F)ccc32)cc1`: the half-maximal inhibitory concentration (IC50) was determined as 2360 nM.

For the compound `N=C(N)[Se]Cc1ccc(CN2C(=O)C(=O)c3cc(Cl)ccc32)cc1`, the 50% inhibitory concentration (IC50) stood at 2770 nM.

With `N=C(N)SCc1ccc(CN2C(=O)C(=O)c3cc(F)ccc32)cc1`, the concentration for half-maximal inhibition (IC50) stood at 2860 nM.

As for `N=C(N)[Se]Cc1ccc(CN2C(=O)C(=O)c3cccc(F)c32)cc1`, the half-inhibitory concentration (IC50) was 246 nM.

With `N=C(N)[Se]Cc1ccc(CN2C(=O)C(=O)c3cc(C(F)(F)F)ccc32)cc1`, the half-inhibitory concentration (IC50) was found to be 1520 nM.

On to `N=C(N)[Se]Cc1ccc(CN2C(=O)C(=O)c3cccc(Br)c32)cc1`, for which the half-inhibitory concentration (IC50) is greater than 10000 nM.

For `N=C(N)SCc1ccc(CN2C(=O)C(=O)c3ccccc32)cc1`, the IC50 is 4200 nM.

The next assay concerns UACC-903. Nature of the assay: Antiproliferative activity against human UACC 903 cells measured after 72 hrs by MTS assay. The assay is classed as functional, cell-based. The settings on record: UACC-903, 72 h. Summed up: (§1)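 Cells seeded at 5,000 per well, left overnight at 37°C in 5% CO2, then exposed to a range of compound concentrations for 72 h. IC50 was fitted from dose-response curves, 3 independent experiments, reported as mean + SD.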
(Tetrazolium dyes change colour on reduction, which living cells bring about.)
For `O=C1C(=O)N(Cc2ccccc2)c2ccccc21`, the concentration for half-maximal inhibition (IC50) is greater than 100000 nM.

Test system in a further assay: not listed separately
The experiment in a line: Antiproliferative activity against human 1205Lu cells measured after 72 hrs by MTS assay.
Conditions: not given
The assay is classed as functional, cell-based. Put shortly:
as §1
`O=C1C(=O)N(Cc2ccccc2)c2ccccc21` showed a concentration for half-maximal inhibition (IC50) greater than 100000 nM.

Test system in the next assay: not listed separately
The experiment in a line: Cytotoxicity against human FF2441 cells measured after 72 hrs by MTS assay. In kind it is cell-based. Particulars: FF2441, 72 h. Summed up: as §1
As for `O=C1C(=O)N(Cc2ccccc2)c2ccccc21`, the IC50 was greater than 100000 nM.

The values are drawn from ChEMBL document CHEMBL4706494, “Design, synthesis characterization and biological evaluation of novel multi-isoform ALDH inhibitors as potential anticancer agents” (Eur J Med Chem, 2020).
